MrgX1 agonist – agonists of human MrgX1 receptor. Q96LB2. MrgX1-HEK293 cells, Fluo-4 calcium fluorescence, agonist mode; stronger effect = higher value. B-score at 10 µM. 310,000 compounds, 0.44% hits;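 active means calcium response B-score plate-corrected fluorescence ratio at least 3 library SD, with starting fluorescence B-score inside 5 SD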
Target sequence (Q96LB2 whole entry, looked up): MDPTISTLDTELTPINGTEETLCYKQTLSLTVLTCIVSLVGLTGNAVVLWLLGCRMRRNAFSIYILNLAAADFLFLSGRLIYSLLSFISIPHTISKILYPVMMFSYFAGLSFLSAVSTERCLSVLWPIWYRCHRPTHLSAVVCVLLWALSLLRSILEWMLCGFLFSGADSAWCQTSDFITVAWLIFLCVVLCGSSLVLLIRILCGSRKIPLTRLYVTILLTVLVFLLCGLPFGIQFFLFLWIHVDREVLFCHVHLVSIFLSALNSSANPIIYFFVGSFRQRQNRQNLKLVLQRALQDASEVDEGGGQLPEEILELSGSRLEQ
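Assay system: MrgX1-expressing HEK293 cells / Amount: fifteen thousand cells per well / Doses: test compound in the initial addition of three / Timing: cells plated overnight, dye loaded 0.5 h 37 °C, 0.5 h room temperature / Technique: kinetic calcium dye fluorescence, Fluo-4 NW / Control set: positive and negative controls per plate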
RGS4 pot – potentiators or activators of RGS4. HEK293 M3R/inducible RGS4, carbachol calcium flux Fluo4; stronger effect = lower value. B-score at 10 µM. 310,000 compounds, 0.92% hits. AID 463111;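 active means B-score of the integrated calcium signal more than 4 SD below the library mean, with starting fluorescence not abnormally high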;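 further: negative B-score means reduced calcium response which marks RGS4 activation or potentiation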
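Assay system: Inducible-RGS4 HEK293 cells carrying M3 receptor | Schedule: Compound preincubation 20 min at room temperature before agonist | Signal: Kinetic calcium fluorescence imaging with Fluo4-AM dye, 2 µM | Read-out basis: B score from integrated fluorescence ratio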
MrgX1 antag – human MrgX1 receptor antagonism, primary screen. Q96LB2. MRGX1-HEK293 calcium flux, Fluo-4, BAM8-22 antagonism; stronger effect = lower value. B-score at 10 µM. 310,000 compounds, 1.3% hits;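 active means calcium-response B-score plate-corrected more than 3 library SD below zero, starting fluorescence within 5 deviations, no agonist response on first addition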;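 further: peak minus trough fluorescence over baseline after final BAM8-22 challenge near maximal dose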
MrgX1 allo act – human MrgX1 positive allosteric modulation, primary screen; 310,000 compounds, 0.63% hits; B-score at 10 µM; AID 588675; MrgX1-HEK293, Fluo-4 calcium flux, FDSS; stronger effect = higher value;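 active means plate-corrected calcium response at least 3 library SD above typical, normal starting fluorescence, not activating the receptor alone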;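 further: compound read alongside a low EC10 to EC30 dose of BAM8-22 agonist; peak minus trough fluorescence over baseline measured at the second addition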
RGS4 inh – human RGS4 inhibition | B-score at 10 µM | P49798 | 310,000 compounds, 0.45% hits | AID 463165 | HEK293 M3R/RGS4 inducible, Fluo-4 calcium flux; stronger effect = higher value; triggered by carbachol at its EC20;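 active means B-score, a plate-corrected calcium signal, over three deviations above library mean, with baseline fluorescence within five deviations of library mean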;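 further: RGS4 expression induced by doxycycline in cells with stable M3 receptor; B-score is computed from the integrated fluorescence ratio over baseline after carbachol; higher B-score means a larger calcium signal and so more RGS4 inhibition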
Target sequence (P49798 whole entry, looked up): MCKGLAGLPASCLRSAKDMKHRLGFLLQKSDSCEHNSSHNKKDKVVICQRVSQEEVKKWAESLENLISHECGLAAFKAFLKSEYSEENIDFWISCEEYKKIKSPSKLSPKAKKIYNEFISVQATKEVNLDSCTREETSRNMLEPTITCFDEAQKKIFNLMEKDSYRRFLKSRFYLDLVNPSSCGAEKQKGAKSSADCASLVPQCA
MrgX1 PAM conf – reconfirmed allosteric activator of human MrgX1 receptor; shares compounds with MrgX1 allo act; MrgX1-HEK293, Fluo-4 calcium fluorescence, FDSS; activation (ratio percentage), % at 10 µM; 1,200 compounds, 13% hits; AID 602413;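 active means ratio at least 3 SD above the weak peptide control, stable starting fluorescence, no direct agonism earlier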;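 further: compound followed by low BAM8-22 agonist challenge near EC20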
HEK293 Ca flux – counter-screen for MrgX1 antagonists: effect in parental HEK293 cells; shares compounds with MrgX1 antag; Fluo-4 calcium fluorescence, FDSS; fluorescence ratio F(max-min)/F0 at 10 µM; 4,000 compounds, 2% hits; AID 624111;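 active means duplicate-averaged calcium fluorescence ratio at least three times the standard deviation of buffer wells, a nonspecific response in parental cells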
HEK293 Ca counter – activity in parental HEK293 cells without MrgX1. shares compounds with MrgX1 antag. parental HEK293 calcium flux, Fluo-4 fluorescence ratio; stronger effect = higher value. fluorescence ratio F(max-min)/F0 at 10 µM. 4,000 compounds, 0.4% hits. AID 624114;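 active means calcium fluorescence ratio, averaged over duplicates, at least 3 SD of the buffer-well ratio, meaning a nonspecific response in receptor-free cells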;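 further: untransfected parental HEK293 lacking MrgX1 used as counterscreen for MrgX1 allosteric activators; fluorescence change taken during the second addition on a kinetic imager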
HEK293 Ca cntr2 – activity in parental HEK293 cells lacking MrgX1 receptor | Fluo-4 calcium fluorescence (FDSS); stronger effect = higher value | shares compounds with MrgX1 antag | fluorescence ratio F(max-min)/F0 at 10 µM | 4,000 compounds, 8.7% hits;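 active means calcium fluorescence ratio at least three times the spread of buffer wells, meaning a non-specific response in parental cells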
Hits are given with their value; – = inactive; · = no result shown. Shown are actives, neighbours in structure and some others; about 3.5% of the full set was active somewhere.

SMILES	MrgX1 agonist	RGS4 pot	MrgX1 antag	MrgX1 allo act	RGS4 inh	MrgX1 PAM conf	HEK293 Ca flux	HEK293 Ca counter	HEK293 Ca cntr2
CCN(CC)S(=O)(=O)c1c(OC)cc(C)c(Cl)c1C	–	–	–	10	–	–	–	–	–
COc1ccc(CN(CC2CCCO2)C(=O)c2cc3sccc3n2C)c(OC)c1 (stereo not drawn)	–	–	–	6.5	–	–	–	–	–
O=C([C@H](Cc1ccc(O)cc1)n1cc(CCO)nn1)N1CCNCC1	–	–	–	–	–	·	·	·	·
N#Cc1ccc(-c2ccco2)nc1SCC(=O)c1ccc(Cl)cc1	–	–	–	8.42	–	–	0.482	–	–
COc1ccc(NC(=O)CC2C(=O)N(c3ccc(Cl)cc3)C(=S)N2NC(=O)c2cccc(F)c2)cc1 (stereo not drawn)	–	–	–	–	–	·	·	·	·
COc1ccc(OC)c(CN2CCN(C(=O)c3ccc(NS(=O)(=O)c4cccc([N+](=O)[O-])c4)cc3)CC2)c1	–	–	–	19.9	–	38.0%	–	–	–
COc1cc(/C=C2/C(=N)N3N=C(CC(=O)N4CCOCC4)SC3=NC2=O)ccc1OCc1ccccc1	–	–	–	19	–	12%	–	–	–
CC(=O)c1cc2c(cc1NC(=O)CN1CCCCC1C)OCO2 (stereo not drawn)	–	–	–	11.3	–	–	–	–	–
COc1cc2c(cc1OC)CN(C(=O)c1cc(S(=O)(=O)N3CCOCC3)c(Cl)cc1Cl)CC2	–	–	–	–	–	·	·	·	·
Cn1c(=O)c2c(nc(CN3CCc4ccccc4C3)n2Cc2ccccc2)n(C)c1=O	–	–	–	17	–	13%	–	–	–
O=C(Nc1nc2c(F)cc(F)cc2s1)c1ccco1	–	–	–	16	–	–	–	–	–
O=C(Nc1ccc(Br)cc1)C1OCCc2ccccc21 (stereo not drawn)	–	–	–	10.7	–	–	–	–	–
Cc1cc(O)c(-c2cc(C(=O)Nc3ccc(S(=O)(=O)N4CCOCC4)cc3)[nH]n2)cc1C	–	–	–	–	–	·	·	·	·
O=C(Cc1cccs1)Nc1ccc(S(=O)(=O)N2CCCCC2)cc1	–	·	–	–	·	·	·	·	·
O=C(NCc1cccnc1)C(=O)NCC1OCCN1S(=O)(=O)c1cc(F)ccc1F (stereo not drawn)	–	–	–	16	–	–	–	–	–
Nc1ncnc2c1c(-c1ccc(Oc3ccccc3)cc1)cn2C1CCCC1	–	·	–	–	·	·	·	·	·
COc1ccc(N2CCOCC2)c(NC(=O)COc2cccc(C)c2)c1	–	–	–	–	–	·	·	·	·
COc1ccc(CCn2c(=N)c(S(=O)(=O)c3ccccc3)cc3c(=O)n4ccccc4nc32)cc1	–	–	–	–	–	·	·	·	·
O=C(O)CSCC(=O)Nc1ccc(-c2nc3ccccc3s2)cc1	–	–	–	–	–	·	·	·	·
CC(C)(C)c1nnc(NC(=O)CCS(=O)(=O)c2ccccc2)s1	–	–	–	43	–	–	–	–	–
CN(C(=O)COC(=O)c1cccc(S(=O)(=O)N2CCCCCC2)c1)C1CCS(=O)(=O)C1 (stereo not drawn)	–	–	–	–	–	·	·	·	·
Cc1ccc(CSC2=NCCN2C(=O)c2ccc([N+](=O)[O-])cc2)cc1	–	–	–	–	–	·	·	·	·
CCOC(=O)C1CCCN(C(=O)c2cc3cc(F)ccc3[nH]2)C1 (stereo not drawn)	–	–	–	7.9	–	–	–	–	–
O=C(CCNS(=O)(=O)c1ccccc1)OCC(=O)c1ccc(Br)cc1	–	–	–	–	–	·	·	·	·
COc1ccc(-c2nsc3c(SCc4ccccc4)ncnc23)cc1	–	–	–	6.76	–	–	–	–	–
COc1cc(C(=O)NNC(=S)NC(=O)c2ccc3c(c2)OCO3)cc(OC)c1OC	–	–	–	–	–	·	·	·	·
COC(=O)c1ccccc1NC(=O)CN(CCc1ccccc1)S(C)(=O)=O	–	–	–	9.5	–	–	–	–	–
CCN(CC)c1c([N+](=O)[O-])c(=O)n(CC)c2ccccc12	–	–	–	–	–	·	·	·	·
Cc1cc(Nc2ccc(F)cc2)nc(N)n1	–	–	–	–	–	·	·	·	·
